Sampled rows, rich in hits. Any-hit rate of the full collection: about 4.4%.
GRIN3A LBD mod: modulators (binders) of human NR3A ligand-binding domain. NR3A LBD differential scanning fluorimetry, Tm shift; 0% = protein alone, 100% = glycine-bound protein. Tm shift relative to glycine control, % at 25 µM. 340,000 tested, 2.5% active. AID 1259313;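 active = melting temperature shift of at least 10% of the positive control shift, at one fixed dose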
MPTP block: inhibitors of mitochondrial permeability transition pore; inhibition, % at 10 µM; AID 602449; 360,000 tested, 1.4% active; isolated mouse mitochondria, Ca2+ swelling absorbance, 30 min;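 active = inhibition of 50% or more, scaled per plate between neutral and stimulator controls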;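 also: 0% = DMSO wells given calcium and 100% = 1 mM EGTA wells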
EBI2 antag: blocks human EBI2 receptor beta-arrestin signaling | P32249 | 360,000 tested, 0.81% active | inhibition, % at 5 µM | EBI2 beta-arrestin recruitment, luminescence, 7a,25-OHC stimulated; in the data active = inhibition above about 38%;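 also: enzyme fragment complementation signal reports receptor beta-arrestin coupling in cells; 0% = agonist plus DMSO wells and 100% = wells without agonist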
SENP1 FRET inh: blocks the human SENP1 SUMO protease catalytic domain | 360,000 tested, 0.21% active | AID 624204 | inhibition, % at 10 µM | recombinant SENP1 catalytic domain, CyPet-SUMO1-YPet FRET cleavage | Q9P0U3;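 active = inhibition at least 30% at 10 µM, raw YFP signal under a set limit, fluorescence ratio 0.5 to 1.5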;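 also: 0% = enzyme with DMSO and 100% = no enzyme wells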
Target sequence (Q9P0U3 419-644 limits assumed): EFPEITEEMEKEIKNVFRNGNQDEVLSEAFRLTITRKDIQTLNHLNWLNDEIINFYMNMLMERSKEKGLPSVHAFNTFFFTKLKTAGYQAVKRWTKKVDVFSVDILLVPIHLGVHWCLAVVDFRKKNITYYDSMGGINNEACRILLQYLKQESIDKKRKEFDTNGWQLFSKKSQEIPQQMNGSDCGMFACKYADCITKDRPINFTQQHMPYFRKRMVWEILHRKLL
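system = hSENP1 catalytic domain, recombinant | reagent = SFCypet-SUMO1-SFYpet substrate at 25 nM | doses = one dose per compound, 10 µM, 0.5% DMSO | incubation = enzyme reaction for 50 min at room temperature, dark | measured by = FRET, CFP and YFP emission | controls = no-enzyme low, enzyme-DMSO high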
* hit, by the source's call; x = no result shown.

SMILES | GRIN3A LBD mod | MPTP block | EBI2 antag | SENP1 FRET inh
CCN(c1ccccc1)S(=O)(=O)c1cc(C(=O)NCc2ccco2)ccc1C | -2 | 0 | 9 | -5
COc1ccc(-c2ccc(CN3C(C(C)C)C(=O)N(Cc4cn(CC5CCCCC5)nn4)CCS3(=O)=O)cc2)cc1 (stereo unspecified) | x | -1 | 37 | 1
Cn1cccc1-c1cc(C(=O)N/N=C/c2cc(Br)ccc2O)[nH]n1 | 27* | 1 | 9 | -32
C/C(=N/NS(=O)(=O)c1ccc(C)cc1)c1c[nH]c2ccccc12 | -10 | 0 | 1 | 1
CC(C)=CCC[C@](C)(O)C1CC[C@]2(C)C1C(O)CC1[C@@]3(C)CCC(O)C(C)(C)C3C(O[C@@H]3OC(CO)C(O)C(O)C3O[C@@H]3OC(C)C(O)C(O)C3O)C[C@]12C (stereo partly specified) | 10* | 0 | -15 | 5
O=C(/C=C/c1ccccc1[N+](=O)[O-])N1CCN(c2ccccc2F)CC1 | -1 | 2 | -4 | -1
Cc1ccc(C(C)C)c(OCc2ccc(C(=O)N/N=C/c3ccc(O)cc3O)cc2)c1 | 26* | 3 | -3 | -92
O=C(NNC(=O)c1cc2cc(Br)ccc2oc1=O)c1ccc(O)cc1O | 17* | 6 | -20 | 12
O=C(NCc1cccs1)C1CC(=O)N(Cc2ccccc2)C1 (stereo unspecified) | -1 | 1 | 4 | -1
O=C(N/N=C/c1cccc(O)c1)c1ccc(NC(=O)C2CCCCC2)cc1 | 10* | 1 | 4 | 0
NC(=O)CSc1nc2scc(-c3ccc(Cl)cc3)c2c(=O)n1Cc1ccccc1 | 13* | 0 | 36 | -2
COC(=O)C1=C(C)N(CCc2ccccc2)C(=O)/C1=C\c1ccco1 | 19* | 33 | 2 | 3
COc1ccc(-c2coc3c(CN4CCCCC4C)c(O)ccc3c2=O)cc1 (stereo unspecified) | 3 | 1 | 13 | -3
Oc1ccc2ccccc2c1/C=N/Nc1nnc(-c2ncc[nH]2)c2ccccc12 | 21* | 12 | 17 | -20
O=C(N/N=C/c1cccs1)c1cc(-c2ccc(Cl)s2)[nH]n1 | 33* | -1 | 5 | -2
Cc1cc(C(=O)N/N=C/c2c[nH]c3ccccc23)cs1 | 27* | 0 | 4 | -2
COc1cccc(C2=Nn3c(nnc3-c3ccccc3O)SC2)c1 | -2 | 0 | 13 | 2
C=CCNCCCCOc1ccc(OCC)cc1 | 4 | 1 | -1 | 2
COc1ccc2nc3sc(C(=O)NCCN4CCc5ccccc5C4)cc3cc2c1 | 19* | 1 | 7 | -6
Cc1cc(-c2nn(-c3ccccc3F)cc2CN(C)CC(O)CO)c(C)s1 (stereo unspecified) | -3 | 0 | 4 | 7
CC(NC(=O)CN1CCN(Cc2cccc(F)c2)CC1)c1ccccc1 (stereo unspecified) | -2 | -1 | -9 | -3
CS(=O)(=O)c1nc(S(=O)(=O)c2ccc(Cl)cc2)c(NCc2ccccn2)s1 | -1 | -2 | -6 | 0
O=C1C=C(c2ccc(Oc3ccccc3)cc2)C[C@@H](c2ccc(F)cc2)C1 | 1 | 1 | 29 | 1
COc1ccc(OCCN2CCN(S(=O)(=O)c3ccccc3C#N)CC2)cc1 | 0 | -1 | 35 | 2
COc1cccc(/C=N/n2nnnc2N)c1OCC#N | 13* | 3 | -5 | 1
SMILES | GRIN3A LBD mod | MPTP block | EBI2 antag | SENP1 FRET inh
Cc1ccc(-c2cc(C(=O)N/N=C/c3ccc(F)cc3)n[nH]2)o1 | 31* | -1 | -4 | 4
O=C(Nc1nccs1)c1ccc(Cl)c([N+](=O)[O-])c1 | -1 | 0 | 2 | 1
C#CCN1C=CC(=O)[C@@H](OC(=O)Nc2ccc(Cl)cc2)[C@H]1c1ccccc1Br | -7 | 0 | 2 | -1
CC(C#N)(NC(=O)CN1CCN(S(=O)(=O)c2ccc(Br)cc2Cl)CC1)C1CC1 (stereo unspecified) | 10* | -1 | 12 | -3
COc1ccc(C2C(C(C)=O)=C(C)Nc3ncnn32)cc1 (stereo unspecified) | 0 | 0 | -2 | -3
Cc1cc(F)ccc1-c1cc(C(=O)Nc2ccc(F)cc2)[nH]n1 | x | 3 | 18 | 2
Cc1c(C(=O)N/N=C/c2cccs2)nnn1-c1nonc1N | 10* | 0 | -10 | -6
COc1ccc(Br)cc1S(=O)(=O)Nc1ncn[nH]1 | -1 | 1 | -8 | 1
CCOC(=O)CCCNC(=O)CSc1nc2ccc(OCC)cc2[nH]1 | 4 | 0 | -3 | 1
CSCCC(NC(=O)c1ccc(C)o1)C(=O)O (stereo unspecified) | 15* | -3 | -2 | 1
